Test results taken from article PMC10107787 (Chemistry (Weinheim an Der Bergstrasse, Germany), 2022).
Values belong to the molecule of their own block, whether it stands above or below them.

Columns and labels:
[1] = Amide temperature coefficients by variable temperature 1H NMR; assay type: physicochemical
Outline: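 Variable-temperature ¹H NMR at 500 MHz with a cryoprobe, using 16 scans and a 0.7 s relaxation delay. DMSO‑d₆ series ran from 25 to 65 or 20 to 60 °C; the CDCl₃ series ran from 10 to 50 °C; both used 10 °C steps. Each NH coefficient was calculated as (δ_high−δ_low)/(T_high−T_low), in ppb/K.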

[2] = LogD7.4, miniaturized shake-flask procedure; assay type: physicochemical; details: pH 7.4
Outline: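 Measured in three repeats, and the reported logD is their mean.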

[3] = Permeability across Caco-2 cell monolayers; assay type: in vitro ADME; details: human, Caco-2, ER (efflux ratio, Papp BA/Papp AB), Caco-2 cell monolayers, no inhibitors
Outline: (§1)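 Apical‑to‑basolateral and basolateral‑to‑apical Papp were measured across Caco‑2 monolayers. Efflux ratio is Papp BA/Papp AB. A parallel set was run with a cocktail of three inhibitors aimed at the three major efflux transporters. Papp AB is the mean±std of three repeats.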

[4] = system: Caco‐2 cell monolayers; assay: Permeability across Caco-2 cell monolayers; assay type: in vitro ADME
Outline: as §1

Temperature coefficient, CDCl3 ([1]; asunaprevir proton 1’’’‐NH): −4.3 ppb/K
Temperature coefficient, DMSO‐d6 ([1]; asunaprevir proton 1’’’‐NH): −2.8 ppb/K
Temperature coefficient, CDCl3 ([1]; asunaprevir proton 1’’’’‐NH): −4.3 ppb/K
Temperature coefficient, DMSO‐d6 ([1]; asunaprevir proton 1’’’’‐NH): −3.5 ppb/K
Temperature coefficient, CDCl3 ([1]; asunaprevir proton 2’‐NH): −0.3 ppb/K
Temperature coefficient, DMSO‐d6 ([1]; asunaprevir proton 2’‐NH): 1.5 ppb/K
logD [2]: 3.1
efflux ratio [3]: 270
Structure (SMILES): C=C[C@@H]1C[C@]1(NC(=O)[C@@H]1C[C@@H](Oc2ncc(OC)c3ccc(Cl)cc23)CN1C(=O)[C@@H](NC(=O)OC(C)(C)C)C(C)(C)C)C(=O)NS(=O)(=O)C1CC1 [Asunaprevir]

Temperature coefficient, CDCl3 ([1]; atazanavir proton 4‐NH): −2.0 ppb/K
Temperature coefficient, DMSO‐d6 ([1]; atazanavir proton 4‐NH): −9.8 ppb/K
Temperature coefficient, DMSO‐d6 ([1]; atazanavir proton 7‐NH): −4.3 ppb/K
Temperature coefficient, DMSO‐d6 ([1]; atazanavir proton 12‐NH): −3.5 ppb/K
Temperature coefficient, CDCl3 ([1]; atazanavir proton 15‐NH): −1.0 ppb/K
Temperature coefficient, DMSO‐d6 ([1]; atazanavir proton 15‐NH): −6.5 ppb/K
efflux ratio [3]: 40
Structure (SMILES): COC(=O)N[C@H](C(=O)N[C@@H](Cc1ccccc1)[C@@H](O)CN(Cc1ccc(-c2ccccn2)cc1)NC(=O)[C@@H](NC(=O)OC)C(C)(C)C)C(C)(C)C [Atazanavir]

Temperature coefficient, CDCl3 ([1]; daclatasvir proton 2’’’‐NH): −3.3 ppb/K
Temperature coefficient, DMSO‐d6 ([1]; daclatasvir proton 2’’’‐NH): −3.8 ppb/K
logD [2]: 3.9
efflux ratio [3]: 38
Structure (SMILES): COC(=O)N[C@H](C(=O)N1CCC[C@H]1c1nc(-c2ccc(-c3ccc(-c4c[nH]c([C@@H]5CCCN5C(=O)[C@@H](NC(=O)OC)C(C)C)n4)cc3)cc2)c[nH]1)C(C)C [Daclatasvir]

Temperature coefficient, CDCl3 ([1]; simeprevir proton 1’’’‐NH): −8.8 ppb/K
Temperature coefficient, DMSO‐d6 ([1]; simeprevir proton 1’’’‐NH): −2.5 ppb/K
Temperature coefficient, CDCl3 ([1]; simeprevir proton 13‐NH): −1.3 ppb/K
Temperature coefficient, DMSO‐d6 ([1]; simeprevir proton 13‐NH): −1.0 ppb/K
logD [2]: 3.7
efflux ratio [3]: 330
ER+Inhibitors ([4]; Caco-2, in the presence of the efflux inhibitor cocktail): highest efflux ratio
ER (efflux ratio, Papp BA/Papp AB) ([4]; Caco-2 cell monolayers, no inhibitors): largest
Structure (SMILES): COc1ccc2c(O[C@@H]3C[C@H]4C(=O)N[C@]5(C(=O)NS(=O)(=O)C6CC6)C[C@H]5/C=C\CCCCN(C)C(=O)[C@@H]4C3)cc(-c3nc(C(C)C)cs3)nc2c1C [Simeprevir]
